In ChEMBL document CHEMBL1141931, “Synthesis and evaluation of new antimalarial phenylurenyl chalcone derivatives” (J Med Chem, 2005):

Tests used:
Mus musculus [1] = species: Mus musculus; assay: Inhibition of hemoglobin hydrolysis in mice (Mus musculus) infected with Plasmodium berghei at 10 uM; format: functional
Falcipain 2 [2] = target: T1, Falcipain 2 (Plasmodium falciparum, UniProt Q9N6S8); assay: Inhibitory concentration against recombinant Falcipain-2
T1 sequence (Q9N6S8 whole entry): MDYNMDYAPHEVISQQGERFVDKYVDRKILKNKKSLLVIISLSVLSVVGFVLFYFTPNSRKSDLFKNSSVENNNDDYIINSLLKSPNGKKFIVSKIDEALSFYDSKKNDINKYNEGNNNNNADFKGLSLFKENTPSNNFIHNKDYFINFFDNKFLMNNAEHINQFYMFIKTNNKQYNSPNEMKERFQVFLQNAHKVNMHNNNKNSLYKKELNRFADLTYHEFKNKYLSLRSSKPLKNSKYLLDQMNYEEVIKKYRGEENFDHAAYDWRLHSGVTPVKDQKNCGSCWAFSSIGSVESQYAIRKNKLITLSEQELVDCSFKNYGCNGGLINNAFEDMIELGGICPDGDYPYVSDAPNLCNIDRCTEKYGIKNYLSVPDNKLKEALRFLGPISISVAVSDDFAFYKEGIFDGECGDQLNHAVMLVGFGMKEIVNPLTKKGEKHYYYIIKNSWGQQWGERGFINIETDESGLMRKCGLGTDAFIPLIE

Plasmodium falciparum [3] = assay: Inhibitory concentration against Plasmodium falciparum in FACS; format: functional, organism-based
How it was run: (§1)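 Chloroquine-resistant P. falciparum cultures were exposed to a range of compound concentrations for 48 h, starting at the ring stage. New ring forms were counted by FACS (flow cytometry), and parasitemia was compared with untreated controls to derive IC50.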

Mus musculus [4] = species: Mus musculus; assay: Inhibition of hemoglobin hydrolysis in mice (Mus musculus) infected with Plasmodium berghei at 5 uM; format: functional
Falcipain 2 [5] = target: T1, Falcipain 2; assay: Inhibitory concentration against falcipain-2; No significant effect impaired solubility
Plasmodium falciparum [6] = assay: Inhibitory concentration against Plasmodium falciparum; format: functional, organism-based; how it was run: as §1
Mus musculus [7] = species: Mus musculus; assay: Inhibition of hemoglobin hydrolysis in mice (Mus musculus) infected with Plasmodium berghei at 100 uM; format: functional
[8] = target: T2, Histidine-rich protein PFHRP-II (Plasmodium falciparum) (UniProt P05227); settings: Plasmodium berghei; 100 uM
T2 sequence (whole entry): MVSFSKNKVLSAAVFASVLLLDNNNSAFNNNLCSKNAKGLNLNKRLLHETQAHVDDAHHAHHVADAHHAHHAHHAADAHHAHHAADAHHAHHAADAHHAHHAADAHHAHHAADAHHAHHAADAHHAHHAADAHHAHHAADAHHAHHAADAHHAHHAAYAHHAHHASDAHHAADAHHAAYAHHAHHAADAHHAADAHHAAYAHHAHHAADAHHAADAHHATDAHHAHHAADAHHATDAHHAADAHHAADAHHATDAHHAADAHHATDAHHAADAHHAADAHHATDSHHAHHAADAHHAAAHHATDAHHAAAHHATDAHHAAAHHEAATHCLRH

CC(=O)N[C@@H](CC(C)C)C(=O)N[C@@H](CC(C)C)C(=O)N[C@H](C=O)CCCNC(=N)N [LEUPEPTIN]
Inhibition (Mus musculus [1]): 87.02%
IC50 (Falcipain 2 [2]): 0.0058 µM
IC50 (Plasmodium falciparum [3]): 6.26 µM

COc1cc(/C=C/C(=O)c2ccc(NC(=O)Nc3ccc(Cl)cc3)cc2)cc(OC)c1OC
IC50 (Falcipain 2 [2]): 1.8 µM
IC50 (Plasmodium falciparum [3]): 3 µM

Cc1ccc(/C=C/C(=O)c2cccc(NC(=O)Nc3ccccc3)c2)cc1
Inhibition (Mus musculus [4]): 74.93%
IC50 (Falcipain 2 [5]): No significant effect
IC50 (Plasmodium falciparum [3]): 2.74 µM

COc1ccc(NC(=O)Nc2ccc(C(=O)/C=C/c3ccc(C)cc3)cc2)cc1
IC50 (Plasmodium falciparum [6]): > 10 µM

O=C(Nc1ccccc1)Nc1cccc(C(=O)/C=C/c2ccc(F)cc2)c1
IC50 (Plasmodium falciparum [6]): > 10 µM

CC(C)CC(=O)N[C@H](C(=O)N[C@H](C(=O)N[C@@H](CC(C)C)[C@@H](O)CC(=O)N[C@@H](C)C(=O)N[C@@H](CC(C)C)[C@@H](O)CC(=O)O)C(C)C)C(C)C [PEPSTATIN]
Inhibition (Mus musculus [1]): 91.91%

COc1ccc(/C=C/C(=O)c2ccc(NC(=O)Nc3ccc(Cl)cc3)cc2)c(OC)c1
IC50 (Plasmodium falciparum [6]): > 10 µM

COc1ccc(/C=C/C(=O)c2cccc(NC(=O)Nc3ccccc3)c2)c(OC)c1
IC50 (Plasmodium falciparum [6]): > 10 µM

O=C(Nc1ccccc1)Nc1ccc(C(=O)/C=C/c2ccccn2)cc1
IC50 (Plasmodium falciparum [6]): > 10 µM

O=C(Nc1ccccc1)Nc1cccc(C(=O)/C=C/c2ccc(F)cc2F)c1
IC50 (Plasmodium falciparum [6]): > 10 µM

O=C(Nc1ccccc1)Nc1ccc(C(=O)/C=C/c2ccc(F)cc2)cc1
IC50 (Plasmodium falciparum [6]): > 10 µM

O=C(Nc1ccccc1)Nc1cccc(C(=O)/C=C/c2ccc(Cl)cc2Cl)c1
Inhibition (Mus musculus [4]): 60.72%
IC50 (Falcipain 2 [5]): No significant effect
IC50 (Plasmodium falciparum [3]): 2.14 µM

COc1ccc(NC(=O)Nc2ccc(C(=O)/C=C/c3ccccc3)cc2)cc1
IC50 (Plasmodium falciparum [6]): > 10 µM

Cc1ccc(/C=C/C(=O)c2ccc(NC(=O)Nc3ccccc3)cc2)cc1
IC50 (Plasmodium falciparum [6]): > 10 µM

O=C(Nc1ccccc1)Nc1ccc(C(=O)/C=C/c2ccccc2)cc1
IC50 (Plasmodium falciparum [6]): > 10 µM

O=C(Nc1ccccc1)Nc1cccc(C(=O)/C=C/c2ccccc2)c1
IC50 (Plasmodium falciparum [6]): > 10 µM

O=C(Nc1ccccc1)Nc1cccc(C(=O)/C=C/c2ccc3c(c2)OCO3)c1
IC50 (Plasmodium falciparum [6]): > 10 µM

COc1ccc(/C=C/C(=O)c2cccc(NC(=O)Nc3ccccc3)c2)cc1OC
IC50 (Plasmodium falciparum [6]): > 10 µM

O=C(Nc1ccccc1)Nc1ccc(C(=O)/C=C/c2ccc(F)cc2F)cc1
IC50 (Plasmodium falciparum [6]): > 10 µM

COc1ccc(NC(=O)Nc2ccc(C(=O)/C=C/c3ccc(OC)cc3OC)cc2)cc1
IC50 (Plasmodium falciparum [6]): > 10 µM

COc1ccc(/C=C/C(=O)c2ccc(NC(=O)Nc3ccccc3)cc2)c(OC)c1
IC50 (Plasmodium falciparum [6]): > 10 µM

Cc1ccc(/C=C/C(=O)c2ccc(NC(=O)Nc3ccc(Cl)cc3)cc2)cc1
IC50 (Plasmodium falciparum [6]): > 10 µM

O=C(Nc1ccccc1)Nc1ccc(C(=O)/C=C/c2ccc(Cl)cc2Cl)cc1
IC50 (Plasmodium falciparum [6]): > 10 µM

O=C(Nc1ccc(Cl)cc1)Nc1ccc(C(=O)/C=C/c2ccc(Cl)cc2Cl)cc1
Inhibition (Mus musculus [4]): 60.31%
IC50 (Falcipain 2 [2]): 2.5 µM
IC50 (Plasmodium falciparum [3]): 5 µM

CC(C)C[C@H](NC(=O)[C@H]1O[C@@H]1C(=O)O)C(=O)NCCCCN=C(N)N [E-64]
IC50 (Falcipain 2 [2]): 0.058 µM
IC50 (Plasmodium falciparum [3]): 2.5 µM

COc1cc(/C=C/C(=O)c2cccc(NC(=O)Nc3ccccc3)c2)cc(OC)c1OC
Inhibition (Mus musculus [4]): 51.45%
IC50 (Falcipain 2 [5]): No significant effect
IC50 (Plasmodium falciparum [3]): 1.76 µM

COc1ccc(NC(=O)Nc2ccc(C(=O)/C=C/c3cc(OC)c(OC)c(OC)c3)cc2)cc1
IC50 (Plasmodium falciparum [6]): > 10 µM

COc1ccc(/C=C/C(=O)c2ccc(NC(=O)Nc3ccc(OC)cc3)cc2)cc1
IC50 (Plasmodium falciparum [6]): > 10 µM

COc1ccc(NC(=O)Nc2ccc(C(=O)/C=C/c3ccc(Cl)cc3Cl)cc2)cc1
IC50 (Plasmodium falciparum [6]): > 10 µM

O=C(Nc1ccc(Cl)cc1)Nc1ccc(C(=O)/C=C/c2ccc3c(c2)OCO3)cc1
IC50 (Falcipain 2 [2]): 2.5 µM
IC50 (Plasmodium falciparum [3]): 10 µM

COc1ccc(/C=C/C(=O)c2cccc(NC(=O)Nc3ccccc3)c2)cc1
IC50 (Plasmodium falciparum [6]): > 10 µM

CCN(CC)CCCC(C)Nc1ccnc2cc(Cl)ccc12 (centres undefined) [CHLOROQUINE]
Inhibition (Mus musculus [7]): 5.15%
inhibition [8]: 86.6%

COc1ccc(NC(=O)Nc2ccc(C(=O)/C=C/c3ccc(F)cc3F)cc2)cc1
IC50 (Plasmodium falciparum [6]): > 10 µM

COc1ccc(NC(=O)Nc2ccc(C(=O)/C=C/c3ccc(Cl)cc3)cc2)cc1
IC50 (Plasmodium falciparum [6]): > 10 µM

CN(C)c1ccc(/C=C/C(=O)c2cccc(NC(=O)Nc3ccccc3)c2)cc1
IC50 (Plasmodium falciparum [6]): > 10 µM

COc1ccc(NC(=O)Nc2ccc(C(=O)/C=C/c3ccc4c(c3)OCO4)cc2)cc1
IC50 (Plasmodium falciparum [6]): > 10 µM

O=C(Nc1ccccc1)Nc1ccc(C(=O)/C=C/c2ccc(Cl)cc2)cc1
IC50 (Plasmodium falciparum [6]): > 10 µM

O=C(Nc1ccccc1)Nc1cccc(C(=O)/C=C/c2ccc(Br)cc2)c1
Inhibition (Mus musculus [4]): 66.58%
IC50 (Falcipain 2 [5]): No significant effect
IC50 (Plasmodium falciparum [3]): 2.1 µM

O=C(Nc1ccc(Cl)cc1)Nc1ccc(C(=O)/C=C/c2ccccc2)cc1
IC50 (Falcipain 2 [2]): 3.8 µM
IC50 (Plasmodium falciparum [3]): 9 µM

O=C(Nc1ccc(Cl)cc1)Nc1ccc(C(=O)/C=C/c2ccc(F)cc2)cc1
IC50 (Plasmodium falciparum [6]): > 10 µM

O=C(Nc1ccccc1)Nc1ccc(C(=O)/C=C/c2ccc3c(c2)OCO3)cc1
IC50 (Plasmodium falciparum [6]): > 10 µM

COc1ccc(/C=C/C(=O)c2ccc(NC(=O)Nc3ccccc3)cc2)cc1
IC50 (Plasmodium falciparum [6]): > 10 µM

COc1ccc(/C=C/C(=O)c2ccc(NC(=O)Nc3ccc(Cl)cc3)cc2)cc1
IC50 (Plasmodium falciparum [6]): > 10 µM

O=C(Nc1ccccc1)Nc1cccc(C(=O)/C=C/c2ccc(Cl)cc2)c1
IC50 (Plasmodium falciparum [6]): > 10 µM

COc1cccc(/C=C/C(=O)c2cccc(NC(=O)Nc3ccccc3)c2)c1OC
IC50 (Plasmodium falciparum [6]): > 10 µM

O=C(Nc1ccc(Cl)cc1)Nc1ccc(C(=O)/C=C/c2ccc(Cl)cc2)cc1
IC50 (Falcipain 2 [2]): 2.6 µM
IC50 (Plasmodium falciparum [3]): 10 µM

COc1cc(/C=C/C(=O)c2ccc(NC(=O)Nc3ccccc3)cc2)cc(OC)c1OC
IC50 (Plasmodium falciparum [6]): > 10 µM

COc1ccc(NC(=O)Nc2ccc(C(=O)/C=C/c3ccc(F)cc3)cc2)cc1
IC50 (Plasmodium falciparum [6]): > 10 µM

O=C(Nc1ccc(Cl)cc1)Nc1ccc(C(=O)/C=C/c2ccc(F)cc2F)cc1
Inhibition (Mus musculus [4]): 33.04%
IC50 (Falcipain 2 [2]): 2.6 µM
IC50 (Plasmodium falciparum [3]): 8 µM
